{"data": "Measured values from different studies", "MTNR1A": "Melatonin receptor type 1A (MTNR1A, Homo sapiens, UniProt P48039)"}
{"Compound": "Cc1nn(C)cc1-c1nc2c(N3CCN(Cc4ccc(Cl)cc4)CC3)c(Cl)cnc2[nH]1", "target": "Receptor-type tyrosine-protein kinase FLT3 (FLT3, Homo sapiens, UniProt P36888, K663Q)", "assay": "binding, competition with immobilised ligand", "setting": "1 µM", "measurement": "remaining binding", "result": "0.8%"}
{"Compound": "C#Cc1n[nH]c2c(-c3cn([C@@H](C)c4ccccn4)c(=O)[nH]c3=O)cc(F)cc12", "target": "Aurora kinase C (AURKC, Homo sapiens, UniProt Q9UQB9)", "assay": "enzyme activity, inhibitor", "setting": "0.1 µM", "measurement": "inhibition", "result": "1.4%"}
{"Compound": "COc1ccc2[nH]cc(CCNC(=O)CI)c2c1", "target": "MTNR1A", "assay": "β-arrestin recruitment, agonist", "test system": "CHO-K1", "setting": "90 min", "measurement": "Emax", "result": "92%"}
{"Compound": "Nc1ncc(-c2nc(N3CCOCC3)nc(N3CCOCC3)n2)c(C(F)F)n1", "target": "Serine/threonine-protein kinase SIK3 (SIK3, Homo sapiens, UniProt Q9Y2K2)", "assay": "binding, competition with immobilised ligand", "setting": "10 µM", "measurement": "remaining binding", "result": "72%"}
{"Compound": "COc1ncccc1-c1cnn2ccc(N3CCN(C(=O)OC(C)C)CC3)nc12", "target": "Activin receptor type-2B (ACVR2B, Homo sapiens, UniProt Q13705)", "assay": "binding, competition with immobilised ligand", "setting": "1 µM", "measurement": "remaining binding", "result": "69%"}
{"Compound": "COc1ccc2cccc(C(CO)CNC(=O)CF)c2c1 (centres unmarked)", "target": "MTNR1A", "assay": "β-arrestin recruitment, agonist", "test system": "CHO-K1", "setting": "90 min", "measurement": "Emax", "result": "101%"}
{"Compound": "Cc1ccccc1N(C)C(=O)Oc1nsnc1N1CCCCC1", "target": "Fatty-acid amide hydrolase 1 (FAAH, Homo sapiens, UniProt O00519)", "assay": "enzyme activity, inhibitor", "setting": "10 µM, cell membranes", "measurement": "inhibition", "result": "40%"}
{"Compound": "CCN(CC)CCCC[C@H](NC(=O)[C@H](CC(C)C)NC(=O)[C@H](C)NC(=O)[C@H](Cc1ccccc1)NC(=O)c1ccc(C(C)(C)C)cc1)C(=O)N[C@@H](CO)C(=O)OC", "target": "BRWD3 (Homo sapiens, UniProt Q6RI45)", "assay": "thermal stability, DSF", "setting": "25 µM", "measurement": "ΔTm", "result": "-0.57 °C"}
